This is an account of results in ChEMBL document CHEMBL4261636, “Design of Y2 Receptor Selective and Proteolytically Stable PYY3-36 Analogues” (J Med Chem, 2018).

One data set concerns the target Dipeptidyl peptidase 4 (Sus scrofa, UniProt P22411). In words: Drug metabolism in minipig plasma assessed as DDP-4-meditaed GLP1(9 to 37 residues) formation by measuring half life at 1 uM by LC-MS analysis. It counts as ADME. The note with it: pig. An outline of the steps: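 Heparinized mini-pig plasma diluted 4:1 with 0.1 M PBS pH 7.4, pre-warmed 30 min at 37°C with peptide, then combined (1 uM final) and kept at 37°C. Aliquots taken at 5–300 min were quenched in 3 volumes methanol with internal standard, centrifuged and water-diluted. Analysed by ESI+ QTOF LC-MS against 20–2000 nM plasma calibrators, with %-remaining normalised to the 15 min sample; n = 3.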

A short description of data set [1]: Displacement of [125I]-PYY(1 to 36 residues) from mouse Y1R expressed in HEK293 cell membranes after 2 hrs by scintillation proximity assay.
In data set [2] the target is T1, Neuropeptide Y receptor type 5 (Mus musculus, UniProt O70342).
T1 sequence (O70342 whole entry): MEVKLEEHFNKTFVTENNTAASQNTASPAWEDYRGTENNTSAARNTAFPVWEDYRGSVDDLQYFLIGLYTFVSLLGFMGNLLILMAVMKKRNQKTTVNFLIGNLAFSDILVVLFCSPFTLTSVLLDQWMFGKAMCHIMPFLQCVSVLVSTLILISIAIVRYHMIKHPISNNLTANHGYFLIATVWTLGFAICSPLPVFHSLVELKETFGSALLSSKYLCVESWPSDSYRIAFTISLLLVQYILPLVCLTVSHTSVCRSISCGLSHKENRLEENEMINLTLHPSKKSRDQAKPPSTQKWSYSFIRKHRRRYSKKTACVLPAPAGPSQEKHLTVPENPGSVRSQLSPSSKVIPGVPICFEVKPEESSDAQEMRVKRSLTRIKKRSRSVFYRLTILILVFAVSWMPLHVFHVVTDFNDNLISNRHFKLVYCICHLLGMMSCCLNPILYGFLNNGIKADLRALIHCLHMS
In words: Displacement of [125I]-PYY(1 to 36 residues) from mouse Y5R expressed in HEK293 cell membranes after 2 hrs by scintillation proximity assay.

Data set [3] deals with Neuropeptide Y receptor type 4 (Mus musculus, UniProt Q61041). In words: Displacement of [125I]-PP from mouse Y4R expressed in HEK293 cell membranes after 2 hrs by scintillation proximity assay. In general terms: In a radioligand displacement assay an active substance lowers the binding of a labelled ligand.
Sequence of Neuropeptide Y receptor type 4 (Q61041 whole entry): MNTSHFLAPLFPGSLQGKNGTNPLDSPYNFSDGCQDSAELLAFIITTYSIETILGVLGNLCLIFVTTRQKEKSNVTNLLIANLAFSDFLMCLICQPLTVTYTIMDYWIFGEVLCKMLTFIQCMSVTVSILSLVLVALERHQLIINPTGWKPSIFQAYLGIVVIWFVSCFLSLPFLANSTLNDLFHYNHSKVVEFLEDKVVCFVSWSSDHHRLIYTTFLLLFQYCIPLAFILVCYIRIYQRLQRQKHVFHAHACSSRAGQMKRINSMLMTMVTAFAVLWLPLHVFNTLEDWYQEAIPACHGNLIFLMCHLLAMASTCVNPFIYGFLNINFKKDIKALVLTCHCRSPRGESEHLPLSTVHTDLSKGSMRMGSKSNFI
The target of data set [4] is T2, Neuropeptide Y receptor type 1 (Homo sapiens, UniProt P25929).
T2 sequence (P25929 whole entry): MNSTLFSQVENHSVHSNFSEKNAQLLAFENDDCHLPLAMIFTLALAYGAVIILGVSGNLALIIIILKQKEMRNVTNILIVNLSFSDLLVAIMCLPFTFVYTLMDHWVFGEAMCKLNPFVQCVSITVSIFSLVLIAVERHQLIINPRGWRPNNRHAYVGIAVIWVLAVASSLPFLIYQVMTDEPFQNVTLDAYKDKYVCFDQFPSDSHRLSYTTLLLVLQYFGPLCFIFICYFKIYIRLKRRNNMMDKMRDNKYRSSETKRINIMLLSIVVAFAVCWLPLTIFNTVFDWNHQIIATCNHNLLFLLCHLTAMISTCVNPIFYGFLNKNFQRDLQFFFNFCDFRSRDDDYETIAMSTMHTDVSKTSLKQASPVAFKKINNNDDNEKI
Briefly: Activation of human Y1R expressed in HEK293 cells assessed as inhibition of isoproterenol-induced increase in intracellular cAMP levels by calcium 5 dye-based FLIPR assay. It counts as functional, cell-based.

A short description of data set [5]: Displacement of [125I]-PYY(1 to 36 residues) from mouse Y2R expressed in HEK293 cell membranes after 2 hrs by scintillation proximity assay.
In data set [6] the target is T3, Neuropeptide Y receptor type 2 (Homo sapiens, UniProt P49146).
T3 sequence (P49146 whole entry): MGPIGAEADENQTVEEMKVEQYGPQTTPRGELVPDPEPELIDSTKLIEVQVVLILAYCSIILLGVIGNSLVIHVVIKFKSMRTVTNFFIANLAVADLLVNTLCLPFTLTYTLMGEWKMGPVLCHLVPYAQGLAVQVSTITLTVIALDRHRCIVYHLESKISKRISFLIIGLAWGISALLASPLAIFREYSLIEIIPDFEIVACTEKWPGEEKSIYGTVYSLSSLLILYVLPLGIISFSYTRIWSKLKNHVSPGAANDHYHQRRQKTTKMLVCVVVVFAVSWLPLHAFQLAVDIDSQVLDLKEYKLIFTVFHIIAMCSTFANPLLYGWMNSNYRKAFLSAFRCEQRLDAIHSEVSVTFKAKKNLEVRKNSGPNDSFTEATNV
In words: Activation of human Y2R expressed in HEK293 cells assessed as inhibition of isoproterenol-induced increase in intracellular cAMP levels by calcium 5 dye-based FLIPR assay. It counts as functional, cell-based. Background: Changes in cAMP serve as a functional read-out for many G protein-coupled receptors.

Data set [7] concerns the target T3, Neuropeptide Y receptor type 2. Briefly: Displacement of [125I]-PYY(1 to 36 residues) from human Y2R expressed in CHO cell membranes after 2 hrs by scintillation proximity assay.
Data set [8] concerns the target T2, Neuropeptide Y receptor type 1. Briefly: Displacement of [125I]-PYY(1 to 36 residues) from human Y1R expressed in BHK-21 cell membranes after 2 hrs by scintillation proximity assay.

Sequence of Dipeptidyl peptidase 4 (P22411 whole entry, the tested form may be a part): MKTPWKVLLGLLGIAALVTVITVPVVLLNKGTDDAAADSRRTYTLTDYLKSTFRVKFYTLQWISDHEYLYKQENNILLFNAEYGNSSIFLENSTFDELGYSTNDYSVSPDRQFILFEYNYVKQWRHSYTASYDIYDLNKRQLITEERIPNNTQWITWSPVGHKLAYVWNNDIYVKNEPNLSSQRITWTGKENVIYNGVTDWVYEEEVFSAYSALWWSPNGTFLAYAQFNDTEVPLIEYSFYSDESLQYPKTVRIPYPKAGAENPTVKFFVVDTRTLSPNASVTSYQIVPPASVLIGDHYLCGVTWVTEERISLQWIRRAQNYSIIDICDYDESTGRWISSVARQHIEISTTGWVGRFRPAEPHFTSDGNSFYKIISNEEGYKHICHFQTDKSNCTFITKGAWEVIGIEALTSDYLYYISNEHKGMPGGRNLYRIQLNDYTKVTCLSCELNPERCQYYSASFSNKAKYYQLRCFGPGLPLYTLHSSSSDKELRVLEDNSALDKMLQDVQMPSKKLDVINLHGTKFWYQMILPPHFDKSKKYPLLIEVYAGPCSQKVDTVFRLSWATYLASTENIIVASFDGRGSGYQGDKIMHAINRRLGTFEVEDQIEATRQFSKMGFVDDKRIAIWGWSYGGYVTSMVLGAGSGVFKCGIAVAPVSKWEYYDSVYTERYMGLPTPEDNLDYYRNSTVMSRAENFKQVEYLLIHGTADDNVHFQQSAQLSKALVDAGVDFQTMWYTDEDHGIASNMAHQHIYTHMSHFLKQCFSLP

In the case of `CC[C@H](C)[C@H](NC(=O)[C@H](Cc1ccccc1)NC(=O)[C@H](CCC(=O)O)NC(=O)[C@H](CCCCN)NC(=O)[C@H](C)NC(=O)[C@H](C)NC(=O)[C@H](CCC(N)=O)NC(=O)CNC(=O)[C@H](CCC(=O)O)NC(=O)[C@H](CC(C)C)NC(=O)[C@H](Cc1ccc(O)cc1)NC(=O)[C@H](CO)NC(=O)[C@H](CO)NC(=O)[C@@H](NC(=O)[C@H](CC(=O)O)NC(=O)[C@H](CO)NC(=O)[C@@H](NC(=O)[C@H](Cc1ccccc1)NC(=O)[C@@H](NC(=O)CNC(=O)[C@H](CCC(=O)O)NC(=O)[C@H](C)NC(=O)[C@@H](N)Cc1c[nH]cn1)[C@@H](C)O)[C@@H](C)O)C(C)C)C(=O)N[C@@H](C)C(=O)N[C@@H](Cc1c[nH]c2ccccc12)C(=O)N[C@@H](CC(C)C)C(=O)N[C@H](C(=O)N[C@@H](CCCCN)C(=O)NCC(=O)N[C@@H](CCCN=C(N)N)C(=O)NCC(=O)O)C(C)C`, the t1/2 on Dipeptidyl peptidase 4 is on record as 46 min.

As usually defined, the IC50 is the concentration that inhibits the measured activity by half. What is called pIC50 is the negative decadic logarithm of the IC50, by convention in mol/L. A lower pIC50 goes with a large IC50. In general, Ki refers to a dissociation constant, usually derived from enzyme kinetics or from competition with a known ligand. `CC[C@H](C)[C@H](NC(=O)[C@H](Cc1ccc(O)cc1)NC(=O)[C@H](CCCNC(=N)N)NC(=O)[C@H](CCCNC(=N)N)NC(=O)[C@H](CC(C)C)NC(=O)[C@H](CC(=O)O)NC(=O)[C@H](C)NC(=O)[C@H](C)NC(=O)[C@H](Cc1ccc(O)cc1)NC(=O)[C@H](CCC(N)=O)NC(=O)[C@H](C)NC(=O)[C@H](CCSC)NC(=O)[C@H](CCC(N)=O)NC(=O)[C@H](CCC(=O)O)NC(=O)[C@@H]1CCCN1C(=O)[C@@H](NC(=O)[C@H](C)NC(=O)[C@H](CC(N)=O)NC(=O)[C@H](CC(=O)O)NC(=O)CNC(=O)[C@@H]1CCCN1C(=O)[C@H](Cc1ccc(O)cc1)NC(=O)[C@@H](NC(=O)[C@@H]1CCCN1C(=O)[C@H](CCC(=O)O)NC(=O)[C@H](CC(C)C)NC(=O)[C@@H]1CCCN1C(=O)[C@H](C)N)C(C)C)[C@@H](C)O)C(=O)N[C@@H](CC(N)=O)C(=O)N[C@@H](CCSC)C(=O)N[C@@H](CC(C)C)C(=O)N[C@H](C(=O)N[C@@H](CCCNC(=N)N)C(=O)N1CCC[C@H]1C(=O)N[C@@H](CCCNC(=N)N)C(=O)N[C@@H](Cc1ccc(O)cc1)C(=O)O)[C@@H](C)O`: the IC50 in [1] is 10 nM; in data set [5], above 1000 nM. Also, the results for the pIC50 in [1] and in data set [5] were 8 and below 6, respectively. The EC50 in data set [2] is 2.5 nM; in data set [3], 0.1 nM; in data set [4] (read-out: EC50), above 30 nM; in data set [4] (read-out: pEC50 (converted)) it was above 31.6 nM; in data set [6] (read-out: EC50) it was above 30 nM; in data set [6] (read-out: pEC50 (converted)), above 31.6 nM. The inhibitory constant (Ki) was found to be 5000 nM in data set [7] and 50 nM in data set [8].
